Bioassay records (PubChem BioAssay)
Arr AP2 block: human beta-arrestin and AP2 interaction inhibition; 340,000 compounds, 0.31% hits; FITC-arrestin peptide / GST-AP2 beads, flow cytometry; AP2 beta2 appendage carries R879A mutation; inhibition, % at 10 µM; AID 504490;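 active = inhibition above a set limit, near 3 SD of compounds lacking own fluorescence, cut at about 54% in these data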
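test system = AP2 appendage R879A on GSH beads | buffer or medium = PBS plus Tween 20 (0.05%) and BSA (0.1%) | incubation = 12 min plus 1 h, RT | detection = bead flow cytometry, FITC channel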
CendR NRP1 mod: alters CendR peptide binding to human NRP-1; O14786; FAM-RPARPAR peptide binding to NRP-1, fluorescence polarization; inhibition, % at 25 µM; 360,000 compounds, 0.85% hits;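 active = inhibition or corrected inhibition above about 18%, plus a signal ratio from 0.5 to 1.5, limit read from the data, passing the limit was not always enough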
ADAM10 inh: ADAM10 inhibition, QFRET primary screen. recombinant ADAM10, EDANS/DABCYL FRET peptide cleavage, 3 h. inhibition, % at 7 µM. AID 720582. 370,000 compounds, 0.62% hits. O14672;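 active = inhibition above a per-campaign cutoff equal to the mean of compounds falling between control-based bounds plus 3 SD, cut at about 20% in these data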
Target sequence (O14672 214-748 limits assumed): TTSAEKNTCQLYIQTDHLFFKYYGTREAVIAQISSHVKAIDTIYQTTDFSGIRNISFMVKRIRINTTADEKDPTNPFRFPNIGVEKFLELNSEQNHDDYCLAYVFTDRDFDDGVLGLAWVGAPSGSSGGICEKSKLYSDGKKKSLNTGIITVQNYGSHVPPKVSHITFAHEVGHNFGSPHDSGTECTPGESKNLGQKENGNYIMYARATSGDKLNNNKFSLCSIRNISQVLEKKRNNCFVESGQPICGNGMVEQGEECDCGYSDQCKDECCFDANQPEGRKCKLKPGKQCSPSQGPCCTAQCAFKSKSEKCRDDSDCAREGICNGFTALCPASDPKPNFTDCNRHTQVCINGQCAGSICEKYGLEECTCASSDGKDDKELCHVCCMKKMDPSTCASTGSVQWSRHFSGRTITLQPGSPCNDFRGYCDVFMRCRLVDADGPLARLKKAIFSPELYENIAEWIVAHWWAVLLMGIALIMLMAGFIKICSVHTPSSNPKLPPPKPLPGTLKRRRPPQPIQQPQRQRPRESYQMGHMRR
ADAM17 inh: inhibits human ADAM17. recombinant ADAM17, EDANS/DABCYL FRET peptide cleavage. 370,000 compounds, 0.83% hits. inhibition, % at 6.95 µM;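 active = inhibition above the mean of compounds lying between control limits plus 3 SD, set per campaign, cut at about 8.5% in these data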
CaV13 ICDI inh: Disruptors of the CACNA1D IQ motif to Ca2+-dependent inactivation inhibitor domain association, primary screening, Förster resonance energy transfer in intact living …; 340,000 compounds, 0.098% hits; inhibition, % at 12.3 µM; HEK cells, CFP/YFP FRET ICDI-IQ, plate reader, 10 min; percent FRET-ratio fall versus neutral wells; AID 743397;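 active = mean replicate inhibition of at least 30% and at least 1% of replicates passing that level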
FAS TE block: FAS thioesterase (human) inhibition; P49327; recombinant FAS-TE, OMFH fluorogenic substrate, fluorescence endpoint; inhibition, % at 15 µM; 360,000 compounds, 0.67% hits; AID 602261;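 active = compounds whose normalised, plate-corrected inhibition of enzyme fluorescence in the single-dose primary screen is 50% or more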
Hits are given with their value; 0 = inactive; - = not tested or not shown. Shown are actives, neighbours in structure and some others; about 2.9% of the full set was active somewhere.

SMILES	Arr AP2 block	CendR NRP1 mod	ADAM10 inh	ADAM17 inh	CaV13 ICDI inh	FAS TE block
O=C(c1n[nH]c2ccccc12)N1CCN(S(=O)(=O)c2ccc3ccccc3c2)CC1	0	47.4	0	0	0	0
Cc1nc2c(OCCC3CCCCC3)cccn2c1N(C)C(=O)CCC1CCCC1	-	26.4	0	0	0	0
CCN(CC)C(=O)Cn1cc(C(=O)C(=O)N2CCN(c3ccccc3)CC2)c2ccccc21	0	24.6	0	0	0	0
COc1cccc(-c2cnc(C(O)c3c(C)cccc3C)[nH]2)c1 (stereo not given)	-	0	0	0	0	0
O=C(Nc1cccc(S(=O)(=O)C(F)F)c1)c1ccc(S(=O)(=O)N2CCCCC2)cc1	0	0	0	0	0	0
Cc1cccc(NS(=O)(=O)c2ccc(NC(=O)CN(c3cc([N+](=O)[O-])ccc3C)S(C)(=O)=O)cc2)c1	0	0	36	14	0	0
COCCCOc1cc(NCc2ccccc2)c2ncn(C(C)C)c2c1	0	0	0	0	122	0
Cc1ccc(S(=O)(=O)N(C)C)cc1-n1c(SCC(=O)N(C)C)nc2ccccc2c1=O	0	0	0	0	0	0
Cc1ccccc1-c1ccc2c(c1)[C@@H]1C[C@H](N(C)CC3CCCCC3)[C@H]([C@H](C)O)CN1CC2	-	-	0	0	0	-
CCOc1ccc(CCNC(=O)c2ccc(F)c(S(=O)(=O)N3CCOCC3)c2)cc1OCC	0	23	0	0	0	0
CC(C)c1cc(C(C)C)c(S(=O)(=O)N2CCCC(C(=O)NCc3cccs3)C2)c(C(C)C)c1 (stereo not given)	-	-	0	0	-	-
CCCCn1nc2cc(C(=O)NCc3cc(C(F)(F)F)cc(C(F)(F)F)c3)ccc2c1OC	0	27	0	0	0	0
O=C(Nc1cccc(S(=O)(=O)N2CCCC2)c1)c1cc(=O)[nH]c2ccccc12	0	0	0	0	0	0
CCN(CC)S(=O)(=O)N1CCC(C(=O)NCCC2=CCCCC2)CC1	0	27.1	0	0	0	0
CCC[C@H]1[C@@H](OC(=O)NCCc2c[nH]c3ccccc23)CC[C@@]23CCCN2C(=O)CCC[C@@H]13	-	-	0	0	-	-
CC1Cc2ccccc2N1S(=O)(=O)c1cccc(C(=O)N2CCN(c3ncccn3)CC2)c1 (stereo not given)	0	35	0	0	0	0
CC(=NN(Cc1ccccc1)c1ccccc1)c1ccccc1	0	22	0	0	0	0
COc1ccc(NC(=O)Nc2cccc(C(F)(F)F)c2)cn1	0	28	0	0	0	0
COc1ccc(Cn2c(NC(=O)c3ccccc3)nc(Cc3ccccc3)c2-c2ccccc2)cc1	-	-	0	0	-	-
Cc1ccc(Nc2cc(C)nc3ccc(C)cc23)cc1	0	21	0	0	0	0
CC(C)NC(=O)C1C(c2ccc(C(F)(F)F)cc2)=Nc2ccccc2N1C(=O)c1cccc2ccccc12 (stereo not given)	-	0	0	0	0	-
CCOC(=O)C1CCCN(C(=O)c2ccc3nc(-c4cccc(OC)c4)oc3c2)C1 (stereo not given)	0	0	0	0	0	0
CCOC(=O)c1c(NC(=O)CC)sc2c1CCN(Cc1ccccc1)C2	0	0	0	0	0	0
CCc1nnc(NC(=O)c2nc(S(=O)(=O)Cc3cccc(C)c3)ncc2Cl)s1	0	0	0	0	0	0
CCCCN1CCN(C(=O)C2CCN(S(=O)(=O)c3ccc4[nH]c(=O)oc4c3)CC2)CC1	-	-	0	0	-	-
SMILES	Arr AP2 block	CendR NRP1 mod	ADAM10 inh	ADAM17 inh	CaV13 ICDI inh	FAS TE block
Cc1ccccc1NC(=O)c1cccc(NC(=O)CCC(=O)O)c1	0	22.8	0	0	0	0
COc1ccc(NC(=O)c2cc(S(=O)(=O)NCC3COc4ccccc4O3)ccc2F)cc1 (stereo not given)	0	0	0	0	0	0
O=C(Nc1ccc2c(c1)Cc1ccccc1-2)c1cccnc1	0	20	0	0	0	0
O=C(CSc1nnc(-c2cccs2)o1)OC1CCCCC1	0	34	0	0	0	0
CCOC(=O)c1csc(NC(=O)C2CCCN(S(=O)(=O)c3cc(OC)ccc3OC)C2)n1 (stereo not given)	-	-	0	0	-	-
c1ccc2c3n(nc2c1)CCCO3	0	32	0	0	0	0
CC(=O)NC(c1cccc(F)c1)c1nc(-c2cnn(C)c2)cs1 (stereo not given)	-	0	0	0	0	0
Cn1nccc1C(=O)N1CCN(C23CC4CC(CC(C4)C2)C3)CC1	0	31	0	0	0	0
CC(C)(C)CC(=O)Nc1ccc(C(N)=O)cc1	0	26.5	0	0	0	0
O=C(O)CCC(=O)Nc1cccc(C(=O)c2ccccc2)c1	0	0	0	0	0	0
Cc1cccc(C(=O)OCC(=O)NCc2ccc(Cl)cc2)c1	-	0	0	0	0	0
CCS(=O)(=O)c1ncc(Cl)c(C(=O)Nc2ccc(C)cc2)n1	0	0	0	0	0	0
Nc1nc2ccccc2cc1S(=O)(=O)c1ccccc1	0	0	0	0	0	0
CCN(CC)C(=O)Cn1cc(C(=O)C(=O)N2CCN(C)CC2)c2ccccc21	0	0	0	0	0	0
O=[N+]([O-])c1ccc(NN=CC2CCCCCC2)c([N+](=O)[O-])c1	-	0	0	0	0	0
Cc1ccc(C(=O)N2CCN(C34CC5CC(CC(C5)C3)C4)CC2)o1	0	25	0	0	0	0
Cc1ccc(C(=O)Nc2nnc([C@H]3C[C@H](O)[C@@H](CO)O3)s2)cc1	-	30	0	0	0	0
O=C(NCCN1CCC(n2c(=O)[nH]c3ccccc32)CC1)c1cccnc1Cl	-	0	0	0	0	0
CCOC(=O)C1=CCN(S(=O)(=O)c2ccccc2F)C1c1ccc(F)cc1 (stereo not given)	-	0	0	0	0	0
O=[N+]([O-])c1ccc(N2CCN(Cc3ccccc3)CC2)c(S(=O)(=O)N2CCOCC2)c1	0	30	0	0	-	0
CCOc1ccccc1-c1cncc(NC)n1	-	0	0	0	0	0
